Data set [1] can be described thus: Volume of distribution at steady state in CD1 mouse at 4 mg/kg, iv. In kind it is ADME, organism-based. Further details: dose 4 mg/kg, route intravenous. The settings on record: in vivo, read-out: Vdss.
The nature of data set [2]: AUC (0 to t) in CD1 mouse at 4 mg/kg, iv. In kind it is ADME, organism-based. The settings on record: plasma. On the set-up: dose 4 mg/kg, route intravenous.
The nature of data set [3]: Metabolic stability in human S9 fraction assessed as compound remaining measured at 60 mins. In kind it is ADME. The settings on record: read-out: Stability.
A short description of data set [4]: Half life in CD1 mouse at 4 mg/kg, iv. In kind it is ADME, organism-based. On the set-up: dose 4 mg/kg, route intravenous. The settings on record: in vivo.
A short description of data set [5]: Cmax in CD1 mouse at 20 mg/kg, po. In kind it is ADME, organism-based. On the set-up: dose 20 mg/kg, route oral. Conditions: in vivo.
Data set [6] is described as follows: AUC (0 to t) in CD1 mouse at 20 mg/kg, po. In kind it is ADME, organism-based. Further details: dose 20 mg/kg, route oral. Conditions: plasma.
Data set [7] can be described thus: Clearance in CD1 mouse at 4 mg/kg, iv. In kind it is ADME, organism-based. The settings on record: in vivo. On the set-up: dose 4 mg/kg, route intravenous.
A short description of data set [8]: Metabolic stability in mouse microsomes assessed as compound remaining measured at 60 mins. In kind it is ADME, Microsome. Conditions: read-out: Stability.
Data set [9] in a line: Metabolic stability in human microsomes assessed as compound remaining measured at 60 mins. In kind it is ADME, Microsome. Conditions: read-out: Stability.
Data set [10] can be described thus: Metabolic stability in mouse S9 fraction assessed as compound remaining measured at 60 mins. In kind it is ADME. Conditions: s9, 1 h.
Data set [11] can be described thus: Bioavailability in CD1 mouse at 4 mg/kg, iv. Conditions: in vivo. In kind it is ADME, organism-based.
The nature of data set [12]: Tmax in CD1 mouse at 20 mg/kg, po. Further details: dose 20 mg/kg, route oral. The settings on record: in vivo. In kind it is ADME, organism-based.
Data set [13] deals with Mus musculus. In words: Anti-anemia activity in ICR mouse assessed as increase in red blood cell count at 50 mg/kg, qd administered for 4 days measured on day 8. In kind it is functional, organism-based. On the set-up: dose 50 mg/kg. The method in brief:
(§1)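 Normal male ICR mice, 6 weeks old, dosed once daily for 4 days (QDx4) or 12 days (QDx12) alongside a vehicle group. Mice were split into groups by blood sampling day (D5, D8, D13, D16). Hematocrit, RBC count and Hb were measured in blood. Statistics: P<0.05 and P<0.01 vs vehicle at each sampling time.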

The test system of data set [14] is Mus musculus. In words: Anti-anemia activity in ICR mouse assessed as increase in hemoglobin level at 50 mg/kg, qd administered for 4 days measured on day 5. In kind it is functional, organism-based. On the set-up: dose 50 mg/kg. The essentials: as §1
Data set [15] relates to Mus musculus. In words: Anti-anemia activity in ICR mouse assessed as increase in hematocrit level at 50 mg/kg, qd administered for 4 days measured on day 8. In kind it is functional, organism-based. Further details: dose 50 mg/kg. The method in brief: as §1
Data set [16] concerns Mus musculus. In words: Anti-anemia activity in ICR mouse assessed as increase in hemoglobin level at 50 mg/kg, qd administered for 4 days measured on day 8. In kind it is functional, organism-based. On the set-up: dose 50 mg/kg. The essentials:
as §1

Data set [17] relates to Mus musculus. In words: Anti-anemia activity in ICR mouse assessed as increase in hemoglobin level at 50 mg/kg, qd administered for 12 days measured on day 13. In kind it is functional, organism-based. Further details: dose 50 mg/kg. The essentials:
as §1

Data set [18] relates to Mus musculus. In words: Anti-anemia activity in ICR mouse assessed as increase in hematocrit level at 50 mg/kg, qd administered for 12 days measured on day 13. On the set-up: dose 50 mg/kg. In kind it is functional, organism-based. The essentials:
as §1

Data set [19] relates to Mus musculus. In words: Anti-anemia activity in ICR mouse assessed as increase in red blood cell count at 50 mg/kg, qd administered for 12 days measured on day 13. On the set-up: dose 50 mg/kg. In kind it is functional, organism-based. The method in brief: as §1
The subject of data set [20] is Mus musculus. In words: Anti-anemia activity in ICR mouse assessed as increase in red blood cell count at 50 mg/kg, qd administered for 12 days measured on day 16. In kind it is functional, organism-based. On the set-up: dose 50 mg/kg. The method in brief: as §1
Data set [21] concerns Mus musculus. In words: Anti-anemia activity in ICR mouse assessed as increase in hemoglobin level at 50 mg/kg, qd administered for 12 days measured on day 16. In kind it is functional, organism-based. On the set-up: dose 50 mg/kg. The essentials:
as §1

Data set [22] concerns Mus musculus. In words: Anti-anemia activity in ICR mouse assessed as increase in red blood cell count at 50 mg/kg, qd administered for 4 days measured on day 5. In kind it is functional, organism-based. On the set-up: dose 50 mg/kg. The essentials: as §1
For data set [23], the system named is Mus musculus. In words: Anti-anemia activity in ICR mouse assessed as increase in hematocrit level at 50 mg/kg, qd administered for 12 days measured on day 16. In kind it is functional, organism-based. Further details: dose 50 mg/kg. The method in brief: as §1
Data set [24] deals with Mus musculus. In words: Anti-anemia activity in ICR mouse assessed as increase in hematocrit level at 50 mg/kg, qd administered for 4 days measured on day 5. In kind it is functional, organism-based. Further details: dose 50 mg/kg. The method in brief:
as §1

Activity calls are given as the source filed them. The calls are words filed in the database; no cut-off is given here.

Take `O=C(O)CNC(=O)c1nc(Cl)c2c(sc3ccccc32)c1O`: in data set [1], the Vd stood at 0.503 L/kg. The exposure AUC(0-t) (as a rule, exposure summed from dosing to a finite time, without extrapolation to infinity) in [2] amounted to 17000 ng·h/mL; in data set [6], 53700 ng·h/mL. Also, the remaining at 1 h in [3] turned out to be 101%; in [8], 68.6%; in [9] it was 119%. Besides, the half-life – broadly, the time in which the quantity being followed falls by half – in [4] is 2.79 h. Also, the Cmax (in general, the peak of the concentration-time curve) in data set [5] was 15100 ng/mL. The clearance (commonly a measure of how efficiently the substance is removed, as volume per time) in [7] is 3.92 mL/min/kg. Further, the Stability in data set [10] turned out to be 125.7%. Moreover, the bioavailability (commonly the share of a dose that reaches the circulation, judged against a reference dose that is usually intravenous) in data set [11] was determined as 63.2%. In data set [12], the Tmax – broadly, the time from dosing to the highest level – was determined as 0.5 h.
As to `O=C(O)CNC(=O)c1nc(Cl)c2ccccc2c1O`, the inhibition result with Mus musculus [13], in the data set with Mus musculus [14], in the data set on Mus musculus [15], in the data set on Mus musculus [16], with Mus musculus [17] and in the data set on Mus musculus [18] was “Active” each time. Moreover, the inhibition result in the data set on Mus musculus [19], in the data set with Mus musculus [20], in the data set on Mus musculus [21], with Mus musculus [22], in the data set on Mus musculus [23] and in the data set with Mus musculus [24] was “Active” throughout.
